Each block holds one compound with its values, some of them ahead of it. Active and inactive are the calls of the source. No cut-off for these calls is given here.
Tests used:
[1] = tested on: MV4-11; test: Antiproliferative activity against human MV4-11 cells after 72 hrs by Celltiter-Glo assay; format: functional; conditions: MV4-11, 72 h
How it was run: (§1)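 Cells seeded at 3000/well in 96-well plates, exposed to serially diluted compound for 72 h at 37 °C, 5% CO2. Viability read by CellTiter-Glo luminescence and normalized to DMSO control. GI50 derived from curve fit, mean of three independent measurements. Culture media: DMEM/10% FBS for adherent lines; IMDM for MV4-11 and MEC-1/2; RPMI 1640 for suspension lines and CHL.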

[2] = Antiproliferative activity against human MEC1 cells after 72 hrs by Celltiter-Glo assay; format: functional; conditions: MEC1, 72 h; how it was run: as §1
[3] = biological target: CDK9/Cyclin K (Homo sapiens, UniProt P50750); test: Inhibition of CDK9/Cyclin K (unknown origin) using PDKtide as substrate incubated at 37 degreeC for 1 hr followed by incubation at room temperature for 5 mins by ADP-Glo reagent based luminescence assay; format: protein-complex assay
[4] = Antiproliferative activity against Chinese hamster CHL cells after 72 hrs by Celltiter-Glo assay; conditions: Cricetulus griseus
[5] = tested on: A-375; test: Antiproliferative activity against human A375 cells after 72 hrs by Celltiter-Glo assay; format: functional; conditions: A-375, 72 h; how it was run: as §1
[6] = tested on: A-431; test: Antiproliferative activity against human A431 cells after 72 hrs by Celltiter-Glo assay; format: functional; conditions: A-431, 72 h; how it was run: as §1
[7] = tested on: SK-N-BE(2)-M17; test: Antiproliferative activity against human BE(2)-M17 cells after 72 hrs by Celltiter-Glo assay; format: functional; conditions: SK-N-BE(2)-M17, 72 h; how it was run: as §1
[8] = tested on: GISTT1; test: Antiproliferative activity against human GISTT1 cells after 72 hrs by Celltiter-Glo assay; format: functional; conditions: GISTT1, 72 h; how it was run: as §1
[9] = tested on: COLO 205; test: Antiproliferative activity against human COLO205 cells after 72 hrs by Celltiter-Glo assay; format: functional; conditions: COLO 205, 72 h; how it was run: as §1
[10] = tested on: Ramos; test: Antiproliferative activity against human Ramos cells after 72 hrs by Celltiter-Glo assay; format: functional; how it was run: as §1
[11] = tested on: HL-60; test: Antiproliferative activity against human HL60 cells after 72 hrs by Celltiter-Glo assay; format: functional; conditions: HL-60, 72 h; how it was run: as §1
[12] = tested on: MOLM-13; test: Antiproliferative activity against human MOLM13 cells after 72 hrs by Celltiter-Glo assay; format: functional; conditions: MOLM-13, 72 h; how it was run: as §1
[13] = tested on: MOLM-14; test: Antiproliferative activity against human MOLM14 cells after 72 hrs by Celltiter-Glo assay; format: functional; conditions: MOLM-14, 72 h; how it was run: as §1
[14] = tested on: OCI-AML-3; test: Antiproliferative activity against human OCI-AML3 cells after 72 hrs by Celltiter-Glo assay; format: functional; conditions: OCI-AML-3, 72 h; how it was run: as §1
[15] = tested on: SKM-1; test: Antiproliferative activity against human SKM1 cells after 72 hrs by Celltiter-Glo assay; format: functional; conditions: SKM-1, 72 h; how it was run: as §1
[16] = tested on: U-937; test: Antiproliferative activity against human U937 cells after 72 hrs by Celltiter-Glo assay; format: functional; conditions: U-937, 72 h; how it was run: as §1
[17] = Antiproliferative activity against human MEC2 cells after 72 hrs by Celltiter-Glo assay; format: functional; conditions: MEC2, 72 h; how it was run: as §1
[18] = Antiproliferative activity against CHO cells after 72 hrs by Celltiter-Glo assay; format: cell-based, Cricetulus griseus; conditions: chinese hamster; how it was run: as §1
[19] = tested on: MV4-11; test: Induction of apoptosis in human MV4-11 cells assessed as decrease in caspase-3 level after 24 hrs by immunoblotting analysis; format: functional, cell-based
[20] = species: Homo sapiens; test: Induction of apoptosis in human MEC1 cells assessed as decrease in caspase-3 level after 24 hrs by immunoblotting analysis; format: functional, cell-based
[21] = tested on: HL-60; test: Induction of apoptosis in human HL60 cells assessed as decrease in caspase-3 level after 24 hrs by immunoblotting analysis; format: functional, cell-based
[22] = tested on: MV4-11; test: Induction of apoptosis in human MV4-11 cells assessed as decrease in MCL-1 level at 0.01 uM after 24 hrs by immunoblotting analysis; format: functional, cell-based
[23] = species: Homo sapiens; test: Induction of apoptosis in human MEC1 cells assessed as decrease in MCL-1 level at 0.01 uM after 24 hrs by immunoblotting analysis; format: functional, cell-based
[24] = tested on: HL-60; test: Induction of apoptosis in human HL60 cells assessed as decrease in MCL-1 level at 0.01 uM after 24 hrs by immunoblotting analysis; format: functional, cell-based
[25] = tested on: MV4-11; test: Induction of apoptosis in human MV4-11 cells assessed as decrease in c-MYC level at 0.01 uM after 24 hrs by immunoblotting analysis; format: functional, cell-based
[26] = species: Homo sapiens; test: Induction of apoptosis in human MEC1 cells assessed as decrease in c-MYC level at 0.01 uM after 24 hrs by immunoblotting analysis; format: functional, cell-based
[27] = tested on: HL-60; test: Induction of apoptosis in human HL60 cells assessed as decrease in c-MYC level at 0.01 uM after 24 hrs by immunoblotting analysis; format: functional, cell-based

CDK9/Cyclin K, sequence (P50750 whole entry): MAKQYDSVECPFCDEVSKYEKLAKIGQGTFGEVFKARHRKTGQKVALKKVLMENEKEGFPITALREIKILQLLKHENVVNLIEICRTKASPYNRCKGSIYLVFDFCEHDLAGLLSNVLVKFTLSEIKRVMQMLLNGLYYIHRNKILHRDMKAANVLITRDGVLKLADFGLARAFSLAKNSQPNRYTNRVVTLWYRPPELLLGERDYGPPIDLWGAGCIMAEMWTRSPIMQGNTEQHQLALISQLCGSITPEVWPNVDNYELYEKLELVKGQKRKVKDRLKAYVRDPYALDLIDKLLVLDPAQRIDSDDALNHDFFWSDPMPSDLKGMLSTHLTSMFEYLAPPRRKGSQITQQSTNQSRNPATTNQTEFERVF
CDK9/Cyclin K, sequence (O75909 whole entry, further chain): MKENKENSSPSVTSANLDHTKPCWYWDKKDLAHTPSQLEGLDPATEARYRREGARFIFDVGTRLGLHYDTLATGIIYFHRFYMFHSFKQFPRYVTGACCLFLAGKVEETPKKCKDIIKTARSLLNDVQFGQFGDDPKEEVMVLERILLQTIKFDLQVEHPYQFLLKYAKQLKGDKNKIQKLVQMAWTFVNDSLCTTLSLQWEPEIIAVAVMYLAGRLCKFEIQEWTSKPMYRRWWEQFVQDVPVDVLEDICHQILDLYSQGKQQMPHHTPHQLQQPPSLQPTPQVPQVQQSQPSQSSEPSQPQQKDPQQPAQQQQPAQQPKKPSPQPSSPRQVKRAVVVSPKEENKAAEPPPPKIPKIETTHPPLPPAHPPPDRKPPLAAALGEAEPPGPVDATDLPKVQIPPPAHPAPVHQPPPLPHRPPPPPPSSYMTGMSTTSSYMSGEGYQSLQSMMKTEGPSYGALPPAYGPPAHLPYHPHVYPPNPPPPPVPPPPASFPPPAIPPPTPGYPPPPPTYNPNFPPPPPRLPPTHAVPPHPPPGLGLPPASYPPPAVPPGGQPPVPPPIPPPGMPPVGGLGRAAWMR

Compound: CC(C)(C)OC(=O)Nc1nc(-c2cc(F)ncc2Cl)cs1
GI50 [1]: > 10000 nM | GI50 [2]: > 10000 nM | IC50 [3]: > 10000 nM | GI50 [4]: > 10000 nM

Compound: N[C@H]1CC[C@H](CNc2cc(-c3csc(NCC4CCOCC4)n3)c(Cl)cn2)CC1
GI50 [1]: 1900 nM | GI50 [2]: > 10000 nM | IC50 [3]: 84 nM | GI50 [4]: 3900 nM

Compound: CNc1nc(-c2cc(N[C@H]3CC[C@H](NCCOC)CC3)ncc2Cl)cs1
GI50 [1]: 530 nM | GI50 [2]: 1400 nM | IC50 [3]: 101 nM | GI50 [4]: 1900 nM

Compound: COC[C@H](C)N[C@H]1CC[C@H](Nc2cc(-c3csc(NCC4(C#N)CCOCC4)n3)c(Cl)cn2)CC1
GI50 [1]: 121 nM | GI50 [2]: 537 nM | IC50 [3]: 10 nM | GI50 [4]: 1250 nM

Compound: CCc1cnn2c(NCc3ccc[n+]([O-])c3)cc(N3CCCC[C@H]3CCO)nc12 [DINACICLIB]
GI50 [2]: 3.6 nM | GI50 [5]: 11 nM | GI50 [6]: 11 nM | GI50 [7]: 21 nM | GI50 [8]: 8.8 nM | GI50 [9]: 6.8 nM | GI50 [10]: 8.6 nM | GI50 [11]: 8 nM | GI50 [12]: 3.3 nM | GI50 [13]: 4.5 nM | GI50 [14]: 13 nM | GI50 [15]: 11 nM | GI50 [16]: 10 nM | GI50 [17]: 11 nM | GI50 at 72 h [18]: 160 nM | Activity [19]: Dose-dependent effect | Activity [20]: Dose-dependent effect | Activity [21]: Dose-dependent effect | Activity [22]: Active | Activity [23]: Active | Activity [24]: Active | Activity [25]: Active | Activity [26]: Active | Activity [27]: Active

Compound: Clc1cnc(Nc2ccccc2)cc1-c1csc(NCC2CCOCC2)n1
GI50 [1]: > 10000 nM | GI50 [2]: > 10000 nM | IC50 [3]: 238 nM | GI50 [4]: > 10000 nM

Compound: COC[C@@H](C)N[C@H]1CC[C@H](Nc2cc(-c3csc(NCC4(C#N)CCOCC4)n3)c(Cl)cn2)CC1 [TAMBICICLIB]
GI50 [1]: 14 nM | GI50 [2]: 47 nM | IC50 [3]: 9 nM | GI50 [4]: 1100 nM

Compound: COCCN[C@H]1CC[C@H](Nc2cc(-c3csc(NCC4C5CC6CC(C5)CC4C6)n3)c(Cl)cn2)CC1 (stereo partly drawn)
GI50 [1]: 3460 nM | GI50 [2]: 6310 nM | IC50 [3]: 94 nM | GI50 [4]: 2040 nM

Continued, in another order:

GI50 [1]: 7700 nM | IC50 [3]: 1670 nM
Compound: COCCN[C@H]1CC[C@H](Oc2cc(-c3csc(NCC4CCOCC4)n3)c(Cl)cn2)CC1
GI50 [2]: > 10000 nM | GI50 [4]: > 10000 nM

GI50 [1]: 910 nM | IC50 [3]: 114 nM
Compound: COCCN[C@H]1CC[C@H](Nc2cc(-c3csc(NCC4CCOCC4)n3)ccn2)CC1
GI50 [2]: 2500 nM | GI50 [4]: 1200 nM

GI50 [1]: 440 nM | IC50 [3]: > 10000 nM
Compound: COC[C@H](C)N[C@H]1CC[C@H](Nc2cc(-c3csc(NCC4CCOCC4)n3)c(Cl)cn2)CC1
GI50 [2]: 1300 nM | GI50 [4]: 3600 nM

GI50 [1]: > 10000 nM | IC50 [3]: 150 nM
Compound: O=C(N[C@H]1CC[C@H](Nc2cc(-c3csc(NCC4CCOCC4)n3)c(Cl)cn2)CC1)C1CC1
GI50 [2]: > 10000 nM | GI50 [4]: > 10000 nM

GI50 [1]: 740 nM | IC50 [3]: 96 nM
Compound: COCCN[C@H]1CC[C@H](Nc2cc(-c3csc(NCC4CC4)n3)c(Cl)cn2)CC1
GI50 [2]: 890 nM | GI50 [4]: 1400 nM

GI50 [1]: 2160 nM | IC50 [3]: 80 nM
Compound: COCCN[C@H]1CC[C@H](Nc2cc(-c3csc(NCC4CCCC4)n3)c(Cl)cn2)CC1
GI50 [2]: 2940 nM | GI50 [4]: > 10000 nM

GI50 [1]: 1090 nM | IC50 [3]: 12 nM
Compound: COCCCN[C@H]1CC[C@H](Nc2cc(-c3csc(NCC4CCOCC4)n3)c(Cl)cn2)CC1
GI50 [2]: 2610 nM | GI50 [4]: 2030 nM

GI50 [1]: 497 nM | IC50 [3]: 51 nM
Compound: CCOCCN[C@H]1CC[C@H](Nc2cc(-c3csc(NCC4CCOCC4)n3)c(Cl)cn2)CC1
GI50 [2]: 634 nM | GI50 [4]: 2820 nM

GI50 [1]: 570 nM | IC50 [3]: 28 nM
Compound: COCCN[C@H]1CC[C@H](Nc2cc(-c3csc(OCC4CCOCC4)n3)c(Cl)cn2)CC1
GI50 [2]: 1400 nM | GI50 [4]: 3300 nM
